Reference: paper PMC3967098 (Journal of medicinal chemistry, 2008)
Where two headings read alike, the source gives them in different places. One block for each compound: values may come before it.

How the values were obtained:
[1] = tested on: FRET-tagged duplex DNA sequence; test: FRET melting assay, duplex DNA; format: binding
[2] = tested on: hTel quadruplex (human telomere); test: SPR equilibrium binding, hTel quadruplex; conditions: strong binding site; 25°C, HEPES 100mM KCl pH 7.3
In short: (§1)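 5′-Biotinylated quadruplex oligonucleotides were captured on a streptavidin chip to 350-400 RU, with a blank reference flow cell. Runs used 10mM HEPES, 100mM KCl, 3mM EDTA and P20 surfactant (pH 7.3) at 25°C. Ligand (1nM–10µM) was injected at 50µl/min for 5–10 min to steady state, then buffer for 10 min. The surface was regenerated with 10mM glycine pH 2.0, and KA came from nonlinear least-squares fitting.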

c-kit1 quadruplex = test: SPR equilibrium binding, c-kit1 quadruplex; design: species or system human; conditions: strong binding site; 25°C
In short: as §1

c-kit2 quadruplex = test: SPR equilibrium binding, c-kit2 quadruplex; design: species or system human; conditions: strong binding site; 25°C
In short: as §1

c-myc quadruplex = test: SPR equilibrium binding, c-myc quadruplex; design: species or system human; conditions: for SPR Ligand KA for a single-site fit, c-myc: strong binding site, 25°C
In short: as §1

MCF7 cells [3] = test: Long-term; format: cell-based, human; conditions: 1 week MCF7
In short: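 MCF7 cells (1×10^5 seeded, supplemented DMEM, 37 °C, 5% CO2) were exposed for 1 week to two sub-cytotoxic ligand concentrations, re-dosed twice weekly, alongside a media-only control. Cells were counted by haemocytometer, and population doublings were calculated as n = (log Pn – log P0)/log2, where P0 is the seeding density. Values are reported ± sd.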

[4] = tested on: hTel quadruplex (human telomere); conditions: strong binding site; cited from earlier work
DNA hairpin duplex = conditions: cited from earlier work
[5] = tested on: MCF7 breast adenocarcinoma cell line; conditions: read-out: SRB IC50, MCF7; cited from earlier work
[6] = tested on: A549 non-small cell lung carcinoma cell line; conditions: read-out: SRB IC50, A549; cited from earlier work
MCF7 cells [7] = test: Assessment of chromosomal end-end fusions; format: cell-based, human; conditions: 1 week, data not shown

SMILES: O=C(CCCN1CCCC1)Nc1cccc(NC(=O)c2cccc(NC(=O)Nc3cccc(C(=O)Nc4cccc(NC(=O)CCCN5CCCC5)c4)c3)c2)c1 [9f, 1,3-bis(3-(3-(4-(pyrrolidin-1-yl)butanamido)phenylcarbamoyl)phenyl)urea]
FRET ΔTm at a 1μM ligand concentration, Duplex [1]: 0.0 ± 0.3 °C

SPR Ligand KA for a single-site fit, hTel [2]: 400000 M⁻¹
SPR Ligand KA for a single-site fit, c-kit1 (c-kit1 quadruplex): 400000 M⁻¹
SPR Ligand KA for a single-site fit, c-kit2 (c-kit2 quadruplex): 3.1e+06 M⁻¹
SPR Ligand KA for a single-site fit, c-myc (c-myc quadruplex): 900000 M⁻¹
SMILES: O=C(CCCN1CCCC1)Nc1ccc(NC(=O)c2cccc(NC(=O)Nc3cccc(C(=O)Nc4ccc(NC(=O)CCCN5CCCC5)cc4)c3)c2)cc1 [9c, 1,3-bis(3-(4-(4-(pyrrolidin-1-yl)butanamido)phenylcarbamoyl)phenyl)urea]
FRET ΔTm at a 1μM ligand concentration, Duplex [1]: 0.0 ± 0.6 °C
PD (population doublings) (MCF7 cells [3]; 3.50 μM): 3.94 ± 0.24
PD (population doublings) (MCF7 cells [3]; 7.00 μM): 3.35 ± 0.03

SMILES: CN(C)c1ccc(Nc2c3ccc(NC(=O)CCN4CCCC4)cc3nc3cc(NC(=O)CCN4CCCC4)ccc23)cc1 [BRACO-19, 3,6-bis(3-pyrrolidin-1-ylpropionamido)-9-(4-dimethylaminophenylamino) acridine]
SPR Ligand KA for a single-site fit, hTel [4]: 3.1e+07 M⁻¹
SPR KA, Duplex (DNA hairpin duplex): 500000 M⁻¹
IC50 [5]: 2.5 µM
IC50 [6]: 2.4 µM

SPR Ligand KA for a single-site fit, hTel [2]: 1.1e+06 M⁻¹
SPR Ligand KA for a single-site fit, c-kit1 (c-kit1 quadruplex): 1.4e+06 M⁻¹
SPR Ligand KA for a single-site fit, c-kit2 (c-kit2 quadruplex): 5e+06 M⁻¹
SPR Ligand KA for a single-site fit, c-myc (c-myc quadruplex): 2.1e+06 M⁻¹
SMILES: O=C(CCN1CCCC1)Nc1ccc(NC(=O)c2cccc(NC(=O)Nc3cccc(C(=O)Nc4ccc(NC(=O)CCN5CCCC5)cc4)c3)c2)cc1 [9b, 1,3-bis(3-(4-(3-(pyrrolidin-1-yl)propanamido)phenylcarbamoyl)phenyl)urea]
PD (population doublings) (MCF7 cells [3]; 1.00 μM): 4.53 ± 0.07
PD (population doublings) (MCF7 cells [3]; 1.75 μM): 4.50 ± 0.03
PD (population doublings) (MCF7 cells [3]; 2.25 μM): 2.73 ± 0.20
chromosomal end-end fusions relative to an untreated control (MCF7 cells [7]): did not show significant changes

SMILES: O=C(CCN1CCCC1)Nc1cccc(NC(=O)c2ccc(NC(=O)Nc3ccc(C(=O)Nc4cccc(NC(=O)CCN5CCCC5)c4)cc3)cc2)c1 [10e, 1,3-bis(4-(3-(3-(pyrrolidin-1-yl)propanamido)phenylcarbamoyl)phenyl)urea]
PD (population doublings) (MCF7 cells [3]; 1.00 μM): 3.40 ± 0.26
PD (population doublings) (MCF7 cells [3]; 2.00 μM): 1.81 ± 0.10

SPR Ligand KA for a single-site fit, hTel [2]: 1.4e+06 M⁻¹
SPR Ligand KA for a single-site fit, c-kit1 (c-kit1 quadruplex): 2.1e+06 M⁻¹
SPR Ligand KA for a single-site fit, c-kit2 (c-kit2 quadruplex): 5.1e+06 M⁻¹
selectivity for the c-myc quadruplex (SPR) (c-myc quadruplex; relative to the other quadruplexes): ~3 fold
SPR Ligand KA for a single-site fit, c-myc (c-myc quadruplex): 1.4e+07 M⁻¹
SMILES: O=C(CN1CCCC1)Nc1ccc(NC(=O)c2cccc(NC(=O)Nc3cccc(C(=O)Nc4ccc(NC(=O)CN5CCCC5)cc4)c3)c2)cc1 [9a, 1,3-bis(3-(4-(2-(pyrrolidin-1-yl)acetamido)phenylcarbamoyl)phenyl)urea]
FRET ΔTm at a 1μM ligand concentration, Duplex [1]: 0.0 ± 0.6 °C
PD (population doublings) (MCF7 cells [3]; 5.00 μM): 3.79 ± 0.12
PD (population doublings) (MCF7 cells [3]; 10.00 μM): 3.00 ± 0.38

SMILES: O=C(CCN1CCCCC1)Nc1ccc(NC(=O)c2cccc(NC(=O)Nc3cccc(C(=O)Nc4ccc(NC(=O)CCN5CCCCC5)cc4)c3)c2)cc1 [9h, 1,3-bis(3-(4-(3-(piperidin-1-yl)propanamido)phenylcarbamoyl)phenyl)urea]
PD (population doublings) (MCF7 cells [3]; 2.00 μM): 3.66 ± 0.00
PD (population doublings) (MCF7 cells [3]; 3.50 μM): 3.46 ± 0.34
